# UHRF1 binding – UHRF1 methylated DNA binding inhibitors, primary screen, counter-screen for MBD2 inhibitor project, biochemical, TR-FRET, human UHRF1, single concentration. AID 687016, 2013. 0.75% of 370,000 active. inhibition, % at 4.4 µM. UHRF1 binding to methylated oligo; in the data active means inhibition above about 21%;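 further: UHRF1 SRA domain binding a hemimethylated CpG hairpin DNA probe; 0% = median of test compound wells and 100% = reference inhibitor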
# Rin1 Abl inh – inhibitors of Rin1-Abl protein binding, primary screen, biochemical, TR-FRET | inhibition, % at 7.35 µM | 0.4% of 360,000 active | AID 588664, 2011; in the data active means inhibition above about 5%, passing the limit was not always enough
# MBD2 DNA inh – inhibitors of MBD2 binding to methylated DNA, primary screen, biochemical, TR-FRET, DNA-binding domain, human | 0.31% of 370,000 active | inhibition, % at 4.4 µM | MBD2 binding to methylated oligonucleotide; in the data active means inhibition above about 13%
# Target sequence (Q9UBB5 whole entry, looked up, the tested form may be a part): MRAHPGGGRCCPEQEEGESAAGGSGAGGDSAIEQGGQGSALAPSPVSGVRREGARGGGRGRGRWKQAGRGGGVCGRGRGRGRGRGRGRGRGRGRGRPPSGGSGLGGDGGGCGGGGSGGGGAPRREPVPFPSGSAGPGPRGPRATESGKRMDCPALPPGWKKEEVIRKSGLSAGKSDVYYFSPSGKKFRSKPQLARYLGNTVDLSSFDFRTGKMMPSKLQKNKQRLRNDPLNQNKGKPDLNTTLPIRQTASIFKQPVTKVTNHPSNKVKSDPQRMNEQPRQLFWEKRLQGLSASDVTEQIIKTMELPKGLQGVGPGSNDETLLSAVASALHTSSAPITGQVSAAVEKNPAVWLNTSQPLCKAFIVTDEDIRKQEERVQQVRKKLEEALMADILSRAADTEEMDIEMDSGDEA
# LEDGF integ inh – blockers of LEDGF/p75-dependent integrase strand transfer – biochemical, TR-FRET, high throughput, primary screen; HIV-1 integrase (with human LEDGF/p75); TR-FRET IN-LEDGF/p75 DNA integration, Eu/Cy5; inhibition, % at 3.7 µM; 0.64% of 370,000 active; AID 743269, 2014;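 active means inhibition above the screen-wide mean plus 3 SD, cut at about 13% in these data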;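 further: signal is the Cy5 over europium emission ratio at 671 and 618 nm; 0% = plate median of compound wells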
# TDP2 absorb – human TDP2 enzyme inhibitors, primary screen, biochemical, epi absorbance, recombinant enzyme. T5PNP hydrolysis, p-nitrophenol absorbance 415 nm. inhibition, % at 12.8 µM. 0.34% of 370,000 active. Tyrosyl-DNA phosphodiesterase 2 (Homo sapiens), O95551;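 active means inhibition above the mean of all tested compounds plus 3 SD, set per campaign, cut at about 25% in these data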;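 further: 0% = DMSO with enzyme and 100% = buffer with substrate but no TDP2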
#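 Assay system: Recombinant human TDP2 | Quantity: 120 nM TDP2 per well | Incubation: 2 h at 37 °C | Signal: Epi absorbance | Evaluation: Percent inhibition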
# Rin1 Abl conf – Rin1-Abl binding inhibitor retest, confirmation, biochemical, TR-FRET. 49% of 1,300 active. shares compounds with Rin1 Abl inh. purified proteins. inhibition, % at 7.35 µM
# GFP quench – GFP fluorescence inhibitors and quenchers, artefact control for Rin1-Abl interaction inhibitor project, biochemical | shares compounds with Rin1 Abl inh | inhibitors/quenchers counterscreen | inhibition, % at 6.75 µM | 8.5% of 1,300 active | AID 602125, 2011;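 further: ABL1-eGFP fusion protein alone without its partner RIN1-SBP; 0% = protein with vehicle and 100% = wells lacking protein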
# GFP quench dose – GFP fluorescence inhibitors and quenchers, dose response, artefact control for Rin1-Abl interaction inhibitor project, biochemical; shares compounds with Rin1 Abl inh; GFP fluorescence interference/quenching counterscreen; IC50, µM; 230 tested, under 10 active; AID 602182, 2012; call rule not given here;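 further: ABL1-eGFP fusion protein alone without its RIN1 binding partner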
# The depositor's hits bear a star; . = not tested or not shown; ! = not confirmed by another sample. This is a sample that favours compounds with a hit; in the whole collection about 1.9% have one here. Unless noted, no stated cut-off is given here; in the data, active means inhibition above about 6.5%; inactive means the rest.
SMILES,UHRF1 binding,Rin1 Abl inh,MBD2 DNA inh,LEDGF integ inh,TDP2 absorb,Rin1 Abl conf,GFP quench,others
CC12CCC(=O)N1C(C(=O)N1CCN(S(=O)(=O)c3ccc(Br)cc3Cl)CC1)CS2 (configuration not stated),-2.6,18.6*,-1.0,5.4,1.8,17.4*,1.5,GFP quench dose=>67.5
CCc1ccc(CN2CCC(Oc3ccc(C(=O)N4CCCCC4)cc3)CC2)cc1,-2.2,10.1*,2.3,2.0,15.7,3.1,-1.6,
CCn1c(CCc2ccccc2)nnc1SCC(N)=O,3.5,6.9*,2.3,1.0,-7.4,-1.1,0.9,
COc1cc(SC)ccc1C(=O)N1CCN(c2ccccc2F)CC1,3.0,0.5,9.8,1.2,-10.1,.,.,
S=c1sscc1-c1ccccc1,1.5,-2.3,-3.9,-0.6,-5.4,.,.,
O=C(CN1CCOCC1)Nc1ccccc1Sc1ccccc1,-0.1,-0.4,-7.5,2.5,8.5,.,.,
NC(=O)[C@@H]1CCCN1C(=O)c1cc(COc2ccc3c(c2)CCCC3)on1,3.0,6.1*,-1.6,3.7,-1.3,0.1,0.9,
COc1ccc(C(=O)NCc2ccncc2)cc1S(=O)(=O)NCc1ccc(Cl)cc1,3.6,-1.6,4.7,3.8,2.2,.,.,
CCn1c(SCC(=O)Nc2cccc(C)c2)nc2nc3c(cc2c1=O)COC(C)(C)C3,2.0,7.5*,0.6,-1.0,-1.4,12.6*,-0.4,
O=C(NCc1ccncc1)C1CCCN(S(=O)(=O)c2cc(Cl)ccc2Cl)C1 (configuration not stated),-0.5,3.3,3.3,0.8,7.8,.,.,
COC(CNC(=O)[C@H](Cc1ccccc1)NC1(C(=O)NC2CCCCC2)CCCC1)OC,4.9,.,4.5,6.3,-12.3,.,.,
CSc1ccccc1C(=O)Nc1c(C)cccc1C,-0.5,-2.4,0.0,-0.3,-2.1,.,.,
CCOC(=O)CCCCC(=O)c1[nH]c(=O)[nH]c1Cn1cnc2ccccc21,5.0,71.5*,-5.0,6.2,5.1,79.1*,0.5,GFP quench dose=>67.6
Cc1ccccc1SCC(=O)Nc1ccc(N2CCOCC2)cc1,-2.5,0.1,-0.3,0.3,-1.7,.,.,
COc1ccccc1Sc1nc(-c2ccccc2)ncc1OC,48.0*,-1.1,-3.4,4.0,3.6,.,.,
COC(=O)c1ccc2nc(-c3ccco3)c(Cc3ccccc3)n2c1,21.6*,5.6,1.2,8.5,1.6,.,.,
CCC1CCCCN1S(=O)(=O)c1ccc(NC(=O)c2cccs2)cc1 (configuration not stated),2.4,10.3*,2.6,-1.0,-11.8,-0.3,-0.9,
O=C(Cn1c(-c2cncs2)nc2ccccc21)N1CCOCC1,-1.8,.,-1.8,-2.5,1.1,.,.,
CCc1cc(=O)oc2cc3occ(C)c3cc12,-7.9,10.9*,-4.3,-1.8,-1.9,-1.8,1.6,
C#CCOCCOCCOCCNc1nc(N2CCN(C(=O)CCCCCCCCCCNC(=O)Cn3cc(CCCCCN)nn3)CC2)nc(N2CCN(C(=O)CCCCCCCCCCNC(=O)[C@H]([C@@H](C)CC)n3cc(CCCCCN)nn3)CC2)n1,.,6.3,.,.,.,.,.,
CCOC(=O)C1CCCN(C(=O)c2cn(C)c(=O)c3cc(OC)c(OC)cc23)C1 (configuration not stated),2.0,25.4*,3.7,1.6,-6.7,32.3*,0.1,GFP quench dose=>67.5
c1ccc(Oc2cc(-n3cncn3)ncn2)cc1,2.6,-4.1,0.5,1.1,-8.8,.,.,
COc1ccc(C2NCCc3c2[nH]c2ccccc32)cc1CN1CCc2cc(OC)c(OC)cc2C1C (configuration not stated),.,7.3*,.,.,.,.,.,
CN(C(=O)c1ccc(NC(=O)Cc2cccc(NC(=O)C3CCN(C(=O)C4CCC4)CC3)c2)cc1)C1CCCC1,-4.5,-0.9,-6.2,0.4,-5.2,.,.,
O=C(NCc1ccc(Cl)cc1)[C@@H]1CCCN1S(=O)(=O)c1ccc(Cl)cc1,-1.3,3.5,1.0,-5.3,-7.8,.,.,
SMILES,UHRF1 binding,Rin1 Abl inh,MBD2 DNA inh,LEDGF integ inh,TDP2 absorb,Rin1 Abl conf,GFP quench,others
CCn1c2ccccc2c2cc(CN3CCN(S(C)(=O)=O)CC3)ccc21,0.8,6.1*,4.8,-4.8,-0.1,-2.5,-1.9,
COc1ccc(Cc2nc3ccc(C(=O)NCC4COCCO4)cc3o2)cc1 (configuration not stated),4.0,7.8*,-2.2,0.3,-21.4,-0.7,-1.2,
O=C1COc2ccccc2C(c2nnnn2-c2ccc3ccccc3c2)N1C1CC1 (configuration not stated),-1.9,.,-3.1,1.8,7.8,.,.,
Cc1cc(C)c(C)c(S(=O)(=O)N2CCSCC2)c1C,-0.1,-1.1,-2.3,2.4,-12.2,.,.,
COc1ccc(/C([O-])=C(/C(=S)Nc2ccc(C)c(C)c2)n2c[n+](C)c3ccccc32)cc1OC,26.4*,-0.1,3.8,1.6,-0.9,.,.,
Cc1nc2ccc(NC(=O)c3c(Cl)cccc3Cl)cc2c(=O)[nH]1,2.1,.,1.2,2.2,1.6,.,.,
O=c1cc(SCc2ccccc2)nc[nH]1,5.5,88.8*,-3.6,0.0,-20.5,98.4*,1.1,GFP quench dose=>67.6
Cc1cc(=O)n2nc(N3CCCC(C(=O)N4CCc5ccccc54)C3)sc2n1 (configuration not stated),.,12.7*,.,.,.,16.6*,0.8,

# Source: PubChem (The Scripps Research Institute Molecular Screening Center)
